This note sets out measurements from the RNAGym collection of RNA variant scans (doi:10.1002/anie.201605470).

B1: Osa-1-4 twister ribozyme (parent)
chain: CCGCCUAACACUGCCAAUGCCGGUCCCAAGCCCGGAUAAAAGUGGAGGGGGCGG

Variants of B1 are the subject of this series. The series can be described thus: self-cleavage, relative activity (ratio to wild type); higher = more cleavage; co-transcriptional. In a few lines:
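A DNA template for a 54-nucleotide Oryza sativa twister ribozyme was synthesised with 97 % wild-type base and 1 % of each other base at the 48 positions downstream of the cleavage site. It was transcribed in vitro for 2 h at 37 °C, allowing co-transcriptional self-cleavage, then reverse-transcribed with a template-switching oligonucleotide, PCR-amplified and deep-sequenced. Cleavage status was scored from reads with or without upstream sequence. Relative activity is fraction cleaved normalised to wild type.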
As to C11G G42U, the self-cleavage turned out to be 0.61.

In the case of C11G G42C, the self-cleavage was 0.76.

For C11G C26U, the self-cleavage worked out at 0.19.

On to C11G C26A, for which the self-cleavage is 0.03.

Regarding C11G C26G, the self-cleavage was found to be 0.1.

As to C11A C27A, the self-cleavage is 0.12.

As for C11A C27G, the self-cleavage was 0.04.

For the variant C11A C27U, the self-cleavage came out at 0.08.

Turning to C11A C14G, the self-cleavage stood at 0.1.

On to C11A C14A, for which the self-cleavage was determined as 0.07.

In the case of C11A C14U, the self-cleavage amounted to 0.15.

Turning to A10U G34C, the self-cleavage came out at 0.03.

As for A10U G34U, the self-cleavage is 0.03.

Regarding A10U G34A, the self-cleavage was determined as 0.05.

As for C11U C15G, the self-cleavage is 0.19.

As for C11U C15U, the self-cleavage was 0.13.

In the case of C11U C15A, the self-cleavage was 0.21.

In the case of C11U C31A, the self-cleavage stood at 0.03.

C11U C31G: the self-cleavage was 0.06.

For C11U C31U, the self-cleavage was 0.37.

Turning to C11G G45U, the self-cleavage worked out at 0.06.

With C11G G45A, the self-cleavage turned out to be 0.05.

As to C11G G45C, the self-cleavage turned out to be 0.04.

Consider A10U G42C, for which the self-cleavage turned out to be 0.04.

Turning to A10U G42U, the self-cleavage amounted to 0.02.

For A10U G42A, the self-cleavage was determined as 0.04.

In the case of C11U G47A, the self-cleavage came to 0.09.

For the variant C11U G47C, the self-cleavage stood at 0.07.

In the case of C11U G47U, the self-cleavage was 0.07.

Take C11U G13A: the self-cleavage is 0.05.

As to C11U G13U, the self-cleavage turned out to be 0.04.

In the case of C11U G13C, the self-cleavage was found to be 0.04.

As for C11G C32G, the self-cleavage was 0.06.

Turning to C11G C32U, the self-cleavage stood at 0.04.

On to C11G C32A, for which the self-cleavage worked out at 0.04.

As for C11U G48U, the self-cleavage was 0.05.

As for C11U G48C, the self-cleavage is 0.06.

Turning to C11U G48A, the self-cleavage was found to be 0.07.

As to A10U U24C, the self-cleavage is 0.02.

Turning to A10U U24G, the self-cleavage worked out at 0.01.

Take A10U U24A: the self-cleavage worked out at 0.03.

As to C11A G13A, the self-cleavage is 0.03.

For the variant C11A G13U, the self-cleavage amounted to 0.04.

Regarding C11A G13C, the self-cleavage was 0.03.

On to C11G G35C, for which the self-cleavage amounted to 0.05.

As to C11G G35U, the self-cleavage came to 0.06.

Turning to C11G G35A, the self-cleavage was found to be 0.08.

On to C11A, for which the self-cleavage came to 0.84.

Consider C11G, for which the self-cleavage came out at 0.7.

For C11U, the self-cleavage came out at 0.94.

C11G C33A: the self-cleavage is 0.04.

C11G C33G: the self-cleavage was 0.07.

Regarding C11G C33U, the self-cleavage turned out to be 0.06.

Turning to A10U G53U, the self-cleavage stood at 0.03.

Regarding A10U G53A, the self-cleavage is 0.04.

Regarding A10U G53C, the self-cleavage was 0.02.

For the variant C11G U18C, the self-cleavage is 0.24.

For C11G U18G, the self-cleavage was found to be 0.54.

Consider C11G U18A, for which the self-cleavage was 0.52.

C11G G47C: the self-cleavage worked out at 0.04.

As to C11G G47U, the self-cleavage turned out to be 0.04.

Regarding C11G G47A, the self-cleavage is 0.04.

On to C11A G44A, for which the self-cleavage was 0.19.

Regarding C11A G44C, the self-cleavage came to 0.45.

On to C11A G44U, for which the self-cleavage was 0.08.

With C11A C32U, the self-cleavage worked out at 0.06.

Turning to C11A C32A, the self-cleavage turned out to be 0.06.

C11A C32G: the self-cleavage is 0.07.

As to C11A G34C, the self-cleavage came out at 0.07.

As to C11A G34A, the self-cleavage worked out at 0.16.

As for C11A G34U, the self-cleavage was determined as 0.11.

Turning to C11G G44C, the self-cleavage is 0.11.

On to C11G G44U, for which the self-cleavage came to 0.09.

Regarding C11G G44A, the self-cleavage is 0.17.

With C11A G49U, the self-cleavage came to 0.07.

As to C11A G49C, the self-cleavage turned out to be 0.06.

For the variant C11A G49A, the self-cleavage was determined as 0.06.

With C11G U43A, the self-cleavage is 0.15.

In the case of C11G U43G, the self-cleavage was 0.05.

Consider C11G U43C, for which the self-cleavage was 0.08.

For C11U C52A, the self-cleavage turned out to be 0.83.

As for C11U C52G, the self-cleavage is 0.81.

Consider C11U C52U, for which the self-cleavage stood at 0.98.

With C11U C9A, the self-cleavage came out at 0.26.

Turning to C11U C9G, the self-cleavage was found to be 0.36.

As to C11U C9U, the self-cleavage was found to be 0.65.

Turning to C11A U24C, the self-cleavage came out at 0.06.

Take C11A U24A: the self-cleavage was determined as 0.05.

As to C11A U24G, the self-cleavage is 0.07.

In the case of C11A G30U, the self-cleavage was 0.03.

On to C11A G30C, for which the self-cleavage was 0.03.

As for C11A G30A, the self-cleavage is 0.03.

In the case of C11A G47U, the self-cleavage was found to be 0.06.

In the case of C11A G47A, the self-cleavage was found to be 0.07.

For C11A G47C, the self-cleavage is 0.05.

In the case of A10U G50A, the self-cleavage was found to be 0.05.

For A10U G50C, the self-cleavage turned out to be 0.03.

As for A10U G50U, the self-cleavage came to 0.04.

In the case of C11U G19C, the self-cleavage was determined as 0.07.

For the variant C11U G19U, the self-cleavage was found to be 0.1.

As to C11U G19A, the self-cleavage worked out at 0.23.

For the variant C11U G42A, the self-cleavage worked out at 0.93.

As for C11U G42U, the self-cleavage turned out to be 0.47.

Consider C11U G42C, for which the self-cleavage stood at 0.85.

Consider C11G G34C, for which the self-cleavage was found to be 0.05.

Regarding C11G G34A, the self-cleavage came to 0.07.

Consider C11G G34U, for which the self-cleavage is 0.04.

Regarding C11U C26G, the self-cleavage is 0.08.

Regarding C11U C26A, the self-cleavage was 0.05.

Take C11U C26U: the self-cleavage is 0.6.

For C11G G49U, the self-cleavage came to 0.05.

On to C11G G49C, for which the self-cleavage was found to be 0.03.

As for C11G G49A, the self-cleavage stood at 0.05.

For A10U G47U, the self-cleavage stood at 0.02.

For the variant A10U G47A, the self-cleavage amounted to 0.02.

For the variant A10U G47C, the self-cleavage amounted to 0.02.

As to C11G G23C, the self-cleavage worked out at 0.02.

Consider C11G G23U, for which the self-cleavage was determined as 0.04.

Take C11G G23A: the self-cleavage was 0.05.

As for C11U G30A, the self-cleavage was found to be 0.04.

Regarding C11U G30C, the self-cleavage is 0.05.

For C11U G30U, the self-cleavage was determined as 0.03.

Turning to A10U U37C, the self-cleavage turned out to be 0.05.

In the case of A10U U37A, the self-cleavage is 0.04.

For A10U U37G, the self-cleavage was 0.04.

Take C11A G19A: the self-cleavage was determined as 0.11.

For C11A G19C, the self-cleavage amounted to 0.04.

Regarding C11A G19U, the self-cleavage was 0.06.

Consider C11A G51A, for which the self-cleavage stood at 0.17.

Regarding C11A G51C, the self-cleavage is 0.04.

With C11A G51U, the self-cleavage turned out to be 0.06.

C11U C21A: the self-cleavage came out at 0.29.

For C11U C21G, the self-cleavage worked out at 0.11.

On to C11U C21U, for which the self-cleavage was 0.91.

Consider A10U G44A, for which the self-cleavage was found to be 0.03.

A10U G44C: the self-cleavage is 0.09.

Turning to A10U G44U, the self-cleavage came out at 0.08.

In the case of C11G G51U, the self-cleavage worked out at 0.05.

In the case of C11G G51A, the self-cleavage was found to be 0.07.

Consider C11G G51C, for which the self-cleavage was 0.03.

For C11U C20G, the self-cleavage is 0.09.

Turning to C11U C20U, the self-cleavage was found to be 0.78.

With C11U C20A, the self-cleavage is 0.71.

Consider C11G C52A, for which the self-cleavage turned out to be 0.24.

Turning to C11G C52G, the self-cleavage turned out to be 0.22.

As to C11G C52U, the self-cleavage was 0.73.

Take C11G G50U: the self-cleavage turned out to be 0.42.

With C11G G50A, the self-cleavage came out at 0.11.

In the case of C11G G50C, the self-cleavage was 0.15.

For C11G G48C, the self-cleavage stood at 0.03.

As to C11G G48A, the self-cleavage was determined as 0.03.

With C11G G48U, the self-cleavage turned out to be 0.03.

A10U G30A: the self-cleavage is 0.01.

As to A10U G30C, the self-cleavage turned out to be 0.01.

With A10U G30U, the self-cleavage came to 0.01.

Regarding C11A G54A, the self-cleavage turned out to be 0.62.

Take C11A G54C: the self-cleavage worked out at 0.66.

Consider C11A G54U, for which the self-cleavage stood at 0.71.

For C11A C33A, the self-cleavage turned out to be 0.06.

Regarding C11A C33G, the self-cleavage amounted to 0.04.

Turning to C11A C33U, the self-cleavage is 0.2.

Regarding A10U G45U, the self-cleavage came out at 0.02.

For A10U G45C, the self-cleavage turned out to be 0.02.

With A10U G45A, the self-cleavage was 0.03.

For C11U G44C, the self-cleavage was determined as 0.84.

Turning to C11U G44A, the self-cleavage was 0.8.

Consider C11U G44U, for which the self-cleavage amounted to 0.67.
